Data from ChEMBL document CHEMBL1135762, “Chiral N,N-disubstituted trifluoro-3-amino-2-propanols are potent inhibitors of cholesteryl ester transfer protein” (J Med Chem, 2002).

Key:
[1] = biological target: T1, Cholesteryl ester transfer protein (Homo sapiens, UniProt P11597); experiment: Concentration required for 50% inhibition of cholesteryl ester transfer protein in presence of buffer.
T1 sequence (P11597 whole entry): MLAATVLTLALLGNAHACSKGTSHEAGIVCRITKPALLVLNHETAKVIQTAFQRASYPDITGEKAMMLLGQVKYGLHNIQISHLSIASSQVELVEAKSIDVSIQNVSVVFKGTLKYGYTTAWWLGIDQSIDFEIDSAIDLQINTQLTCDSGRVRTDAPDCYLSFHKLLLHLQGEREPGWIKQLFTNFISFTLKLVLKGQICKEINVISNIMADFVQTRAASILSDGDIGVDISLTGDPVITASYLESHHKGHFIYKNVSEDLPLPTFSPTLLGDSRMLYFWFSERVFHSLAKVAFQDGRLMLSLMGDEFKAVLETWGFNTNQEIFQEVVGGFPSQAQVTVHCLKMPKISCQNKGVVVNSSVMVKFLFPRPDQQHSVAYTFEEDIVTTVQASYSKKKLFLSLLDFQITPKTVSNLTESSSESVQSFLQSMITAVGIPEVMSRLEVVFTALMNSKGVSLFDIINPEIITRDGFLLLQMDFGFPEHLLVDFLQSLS

[2] = biological target: T1, Cholesteryl ester transfer protein; experiment: Inhibition of cholesteryl ester transfer protein in presence of human serum
How it was run: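 CETP-mediated transfer of [³H]CE from HDL donor particles, measured with human serum supplying LDL, VLDL and human CETP.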

[3] = biological target: T2, Cholesteryl ester transfer protein (Homo sapiens) (UniProt P11597); conditions: Cricetulus griseus; 30 mg/kg
T2 sequence (whole entry): T1 sequence (P11597 whole entry)

Mus musculus [4] = experiment: Inhibition of CETP-mediated transfer ex vivo after 30 min in hCEPT transgenic mice by a single dose at 30 mg/kg; type: functional; conditions: 0.5 h
How it was run: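 C57Bl/6 mice homozygous for the human CETP gene, fed high-fat chow for at least 2 weeks. Single 30 mg/kg iv bolus in 10% ethanol/90% PEG; controls got vehicle. 0.05 mL [³H]CE-HDL (human HDL) was given into the tail vein. After 30 min, EDTA blood was taken and plasma obtained at 4 °C. Gel filtration gave the [³H]CE proportion in VLDL, LDL and HDL, compared with controls.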

[5] = Bioavailability in mice was reported; type: ADME, organism-based; conditions: mouse, in vivo
Mus musculus [6] = experiment: Oral dosing of qd for 5 days at 30 mg/kg had percent increase of HDLc in hCEPT transgenic mice; type: functional
How it was run: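 C57bl mice transgenic for human CETP (plasma hCETP 2–20 µg/mL), fed cholesterol- and fat-supplemented chow for at least 2 weeks. Dosed orally at 30 mg/kg once daily for 5 days. Serum then analysed by size exclusion chromatography on two Superose 6 columns for relative VLDLc, LDLc and HDLc.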

[7] = biological target: T2, Cholesteryl ester transfer protein (Homo sapiens); conditions: Cricetulus griseus; 33 mg/kg

| Compound | IC50 [1] [µM] | also measured |
| --- | --- | --- |
| OC(CN(Cc1cccc(OC(F)(F)F)c1)c1cccc(Oc2ccccc2)c1)c1ccccc1 (stereo not given) | > 50 | – |
| OC(COc1cccc(CN(CC(O)C(F)(F)F)c2cccc(Oc3ccccc3)c2)c1)C(F)(F)F (stereo not given) | 1.3 | IC50 [2]: 62 µM |
| COC(=O)c1cccc(CN(CC(O)C(F)(F)F)c2cccc(Oc3ccccc3)c2)c1 (stereo not given) | 16 | – |
| OC(CN(Cc1cccc(OC(F)(F)C(F)F)c1)c1cccc(Oc2ccccc2)c1)C(F)(F)F (stereo not given) | – | inhibition [3]: 30%; inhibition in vivo at 30 mg/kg (Mus musculus [4]): 50%; bioavailability [5]: < 10%; Increase (Mus musculus [6]): 20% |
| C=CC(O)CN(Cc1cccc(OC(F)(F)F)c1)c1cccc(Oc2ccccc2)c1 (stereo not given) | > 50 | – |
| COc1cccc(CN(CC(O)C(F)(F)F)c2cccc(Oc3ccccc3)c2)c1 (stereo not given) | 15 | IC50 [2]: > 200 µM |
| OC(CN(Cc1cccc(C(F)(F)F)c1)c1cccc(Cl)c1)C(F)(F)F (stereo not given) | 12 | – |
| OC(CN(Cc1cccc(C(F)(F)F)c1)c1cccc(F)c1)C(F)(F)F (stereo not given) | 37 | – |
| OC(Cc1ccccc1)CN(Cc1cccc(OC(F)(F)F)c1)c1cccc(Oc2ccccc2)c1 (stereo not given) | > 50 | – |
| CC(C)(O)c1cccc(CN(CC(O)C(F)(F)F)c2cccc(Oc3ccccc3)c2)c1 (stereo not given) | 7.8 | – |
| CC(C)(C)Oc1cccc(CN(CC(O)C(F)(F)F)c2cccc(Oc3ccccc3)c2)c1 (stereo not given) | 0.66 | IC50 [2]: 29 µM |
| Cc1ccccc1CN(CC(O)C(F)(F)F)c1cccc(F)c1 (stereo not given) | > 100 | – |
| OC(CN(Cc1cccc(Oc2cccc(C(F)(F)F)c2)c1)c1cccc(F)c1)C(F)(F)F (stereo not given) | > 100 | – |
| OC(CN(Cc1cccc(C2CCCC2)c1)c1cccc(Oc2ccccc2)c1)C(F)(F)F (stereo not given) | 0.3 | – |
| Cc1ccc(CN(CC(O)C(F)(F)F)c2cccc(F)c2)cc1 (stereo not given) | 65 | – |
| O[C@H](CN(Cc1cccc(OC(F)(F)C(F)F)c1)c1cccc(Oc2ccccc2)c1)C(F)(F)F | – | inhibition [7]: 30% |
| OC(CN(Cc1cccc(OC(F)(F)C(F)F)c1)c1cccc(F)c1)C(F)(F)F (stereo not given) | 4.5 | – |
| Cc1ccccc1N(Cc1cccc(C(F)(F)F)c1)CC(O)C(F)(F)F (stereo not given) | > 100 | – |
| Cc1ccc(N(Cc2cccc(C(F)(F)F)c2)CC(O)C(F)(F)F)cc1 (stereo not given) | > 100 | – |
